Measured values collected from several papers.
Compare with care: the assays were run in different laboratories.
Target: Homeodomain-interacting protein kinase 3 (HIPK3, Homo sapiens, UniProt Q9H422)

`CN(C)C(=O)Cn1cc(-c2nc(C3(c4ccc(-c5cnc(N)nc5)cc4)CC3)no2)cn1` gave a remaining binding of 71% (cell-free assay, competition with immobilised ligand; 1 µM).
With `c1cnn2ncc(-c3ccnc(N4CCC45COC5)n3)c2c1` the remaining binding was 50% (binding; 1 µM).
The remaining binding of `O=C(c1ccc(Nc2ncc(Cl)c(-c3cc4ccccc4s3)n2)cc1)N1CCC(N2CCCC2)CC1` is reported as 1.8% (binding, competition with immobilised ligand; 1 µM).
The remaining binding of `C[C@H]1CCN(c2nccc(-c3cnn4ncccc34)n2)C1` is reported as 61% (binding; 1 µM).
The remaining binding of `O=C(NCCCN1CCOCC1)c1ccc(Nc2nccc(-c3cc4ccccc4s3)n2)cc1` is reported as 39% (binding, competition with immobilised ligand; 1 µM).
`O=C(NCC1CCOCC1)c1n[nH]cc1NC(=O)c1c(F)cccc1F` gave a remaining binding of 63% (binding, competition with immobilised ligand; 1 µM).
The remaining binding of `O=C(NCc1ncc(C(F)(F)F)cc1Cl)c1ccc2c(c1)C1(CCS(=O)(=O)CC1)[C@@H](C1CC1)N2S(=O)(=O)c1ccc(F)cc1` is reported as 81% (cell-free assay, competition with immobilised ligand; 1 µM).
`CN(CCCC(F)(F)F)c1nccc(-c2cnn3ncccc23)n1` gave a remaining binding of 88% (binding; 1 µM).
The remaining binding of `O=C(NCCCN1CCOCC1)c1ccc(Nc2ncc(Cl)c(-c3ccc(Cl)s3)n2)cc1` is reported as 15% (binding, competition with immobilised ligand; 1 µM).
With `O=C(Nc1ccc(Oc2ccc(F)cc2)cc1)N1CCc2ncccc2[C@H]1c1ccc(F)cc1` the remaining binding was 92% (cell-free assay, competition with immobilised ligand; 1 µM).
The remaining binding of `c1cncc(-c2cccc(Nc3nccc(NC4CCCCC4)n3)c2)c1` is reported as 57% (binding, competition with immobilised ligand; 10 µM).
`FC(F)(F)Oc1cccc(-c2cnc3ccc(-c4ccncc4)nn23)c1` gave a remaining binding of 0.7% (cell-free assay, competition with immobilised ligand; 5 µM).
With `O=C(O)c1cc(-c2ccc(C3CCNCC3)cc2)c2ccc(-c3ccc(C(F)(F)F)cc3)cc2c1` the remaining binding was 100% (cell-free assay, competition with immobilised ligand; 1 µM).
`CCN1CCN(Cc2ccc(C(=O)Nc3ccc(C)c(Oc4ccc5c(c4)CC(=O)N5)c3)cc2C(F)(F)F)CC1` has a remaining binding of 100% (binding, competition with immobilised ligand; 1 µM).
`O=C(N[C@H]1CCCCC/C=C\C2C[C@@]2(C(=O)O)NC(=O)[C@@H]2C[C@@H](Oc3ccncc3)CN2C1=O)OC1CCCC1` (stereo partly shown) gave a remaining binding of 100% (binding, competition with immobilised ligand; 1 µM).
For `CN(C)c1nccc(-c2cnn3ncccc23)n1`, the remaining binding was 51% (binding; 1 µM).
For `CNC(=O)[C@@H]1CC[C@@H](n2c(-c3ccc4cnccc4c3)nc3ccc(C(=O)NCc4cccc(C(N)=O)c4)cc32)C1`, the remaining binding was 100% (binding, competition with immobilised ligand; 1 µM).
The remaining binding of `CC(=O)N1CCC(c2ccc(C(=O)NC3=NCCN3)cc2C(F)(F)F)CC1` is reported as 72% (cell-free assay, competition with immobilised ligand; 1 µM).
The remaining binding of `N[C@@H]1CCN(c2nccc(-c3cnn4ncccc34)n2)C1` is reported as 83% (binding; 1 µM).
`O=C1NC(c2ccccn2)Sc2ccccc21` (stereo not shown) has a remaining binding of 86% (cell-free assay, competition with immobilised ligand; 1 µM).
With `CN(c1nccc(-c2cnn3ncccc23)n1)C1CC1` the remaining binding was 100% (binding; 1 µM).
The remaining binding of `COc1cnc(Nc2cccc(S(N)(=O)=O)c2)nc1N1CCN(c2ccccc2)CC1` is reported as 100% (binding, competition with immobilised ligand; 1 µM).
